Measured values published in ChEMBL document CHEMBL1139834, “Synthesis and structure-activity relationships of new benzodioxinic lactones as potential anticancer drugs” (J Med Chem, 2007).
Active and inactive are the calls of the source. The calls are words filed in the database; no cut-off is given here.

Legend:
NCI/ADR-RES = test: Antitumor activity against human NCI/ADRRES cell line; assay type: functional
Summary of the method: (§1)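 Human tumour cell line panel. GI50 is the concentration giving 50% growth inhibition, averaged over at least two determinations. LC50 is the concentration killing 50% of cells in a […] assay.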

Hs-578T = test: Antitumor activity against human HS578T cell line; assay type: functional; summary of the method: as §1
OVCAR-3 = test: Antitumor activity against human OVCAR-3 cell line; assay type: functional; summary of the method: as §1
NCI-H460 = test: Antitumor activity against human NCI-H460 cell line; assay type: functional; summary of the method: as §1
NCI-H522 = test: Antitumor activity against human NCI-H522 cell line; assay type: functional; summary of the method: as §1
COLO 205 = test: Antitumor activity against human Colo205 cell line; assay type: functional; summary of the method: as §1
HCT-116 = test: Antitumor activity against human HCT116 cell line; assay type: functional; summary of the method: as §1
HCT-15 = test: Antitumor activity against human HCT15 cell line; assay type: functional; summary of the method: as §1
HT-29 [1] = test: Antitumor activity against human HT29 cell line; assay type: functional
KM12 = test: Antitumor activity against human KM12 cell line; assay type: functional; summary of the method: as §1
SW-620 = test: Antitumor activity against human SW620 cell line; assay type: functional
Summary of the method: (§2)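 Human tumour cell lines from a selected panel. GI50 is the concentration giving 50% growth inhibition, averaged from at least two determinations. LC50 is the concentration killing 50% of cells in a […] assay.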

SF-268 = test: Antitumor activity against human SF268 cell line; assay type: functional; summary of the method: as §1
SF-295 = test: Antitumor activity against human SF295 cell line; assay type: functional; summary of the method: as §1
SF-539 = test: Antitumor activity against human SF539 cell line; assay type: functional; summary of the method: as §1
SNB-75 = test: Antitumor activity against human SNB75 cell line; assay type: functional; conditions: read-out: LC50 (the source's name); summary of the method: as §2
U-251 = test: Antitumor activity against human U251 cell line; assay type: functional; summary of the method: as §2
LOX IMVI = test: Antitumor activity against human LOX IMVI cell line; assay type: functional; summary of the method: as §1
Malme-3M = test: Antitumor activity against human MALME3M cell line; assay type: functional; summary of the method: as §1
SK-MEL-2 = test: Antitumor activity against human SKMEL2 cell line; assay type: functional; summary of the method: as §1
SK-MEL-28 = test: Antitumor activity against human SKMEL28 cell line; assay type: functional; summary of the method: as §1
SK-MEL-5 = test: Antitumor activity against human SKMEL5 cell line; assay type: functional; summary of the method: as §1
UACC-62 = test: Antitumor activity against human UACC62 cell line; assay type: functional; summary of the method: as §2
UACC-257 = test: Antitumor activity against human UACC257 cell line; assay type: functional; summary of the method: as §2
[2] = Antitumor activity against human IGROVI cell line; assay type: functional; summary of the method: as §1
OVCAR-4 = test: Antitumor activity against human OVCAR4 cell line; assay type: functional; summary of the method: as §1
OVCAR-5 = test: Antitumor activity against human OVCAR5 cell line; assay type: functional; summary of the method: as §1
L1210 = test: Cytotoxicity against mouse L1210 cell line; assay type: cell-based; conditions: Mus musculus, L1210
Summary of the method: (§3)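 Cells grown at 37 °C under 5% CO2 in medium with 2 mM L-glutamine, penicillin, streptomycin and 20% heat-inactivated horse serum. Drug in DMSO (0.5% final) added to exponentially growing cells seeded at 0.8 × 10^5 cells/mL. Coulter counting in quadruplicate at 48 h (L1210) or 96 h (HT-29). IC50 from probit of % growth inhibition versus log dose; four independent runs in triplicate.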

HT-29 [3] = test: Cytotoxicity against human HT29 cell line; assay type: cell-based; summary of the method: as §3
Homo sapiens = species: Homo sapiens; test: Inhibition of topoisomerase 2 assessed by DNA cleavage complex formation assay
Summary of the method: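 Cleavage complex formed on pYRG plasmid DNA by human topoisomerase II purified from placenta. Linear DNA product quantified by densitometry relative to ellipticine.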

CCRF-CEM = test: Antitumor activity against human CCRF-CEM cell line; assay type: functional; summary of the method: as §1
HL-60 = test: Antitumor activity against human HL60 cell line; assay type: functional; summary of the method: as §1
K562 = test: Antitumor activity against human K562 cell line; assay type: functional; summary of the method: as §1
MOLT-4 = test: Antitumor activity against human MOLT4 cell line; assay type: functional; summary of the method: as §1
RPMI-8226 = test: Antitumor activity against human RPMI8226 cell line; assay type: functional; summary of the method: as §1
EKVX = test: Antitumor activity against human EKVX cell line; assay type: functional; summary of the method: as §1
NCI-H226 = test: Antitumor activity against human NCI-H226 cell line; assay type: functional; summary of the method: as §1
NCI-H322M = test: Antitumor activity against human NCI-H322M cell line; assay type: functional; summary of the method: as §1
A498 = test: Antitumor activity against human A498 cell line; assay type: functional; summary of the method: as §1
OVCAR-8 = test: Antitumor activity against human OVCAR8 cell line; assay type: functional; summary of the method: as §1
ACHN = test: Antitumor activity against human ACHN cell line; assay type: functional; summary of the method: as §1
CAKI-1 = test: Antitumor activity against human CAKI1 cell line; assay type: functional; summary of the method: as §1
SN12C = test: Antitumor activity against human SN12C cell line; assay type: functional; summary of the method: as §1
UO-31 = test: Antitumor activity against human UO31 cell line; assay type: functional; summary of the method: as §2
PC-3 = test: Antitumor activity against human PC3 cell line; assay type: functional; summary of the method: as §1
DU-145 = test: Antitumor activity against human DU145 cell line; assay type: functional; summary of the method: as §1
MCF7 = test: Antitumor activity against human MCF7 cell line; assay type: functional; summary of the method: as §1
MDA-MB-231 = test: Antitumor activity against human MDA-MB-231 cell line; assay type: functional; summary of the method: as §1
MDA-MB-435 = test: Antitumor activity against human MDA-MB-435 cell line; assay type: functional; summary of the method: as §1
MDA-N = test: Antitumor activity against human MDA-N cell line; assay type: functional; summary of the method: as §1
T47D = test: Antitumor activity against human T47D cell line; assay type: functional; summary of the method: as §2
[4] = read-out: LC50 (the source's name)

CCCCc1c2c(c(C)c3c1C(=O)OC3)Oc1ccccc1O2
GI50 (NCI/ADR-RES): 0.437 µM | CC50 (NCI/ADR-RES; [4]): 100 µM | GI50 (Hs-578T): 0.363 µM | CC50 (Hs-578T; [4]): 100 µM | GI50 (OVCAR-3): 0.525 µM | CC50 (OVCAR-3; [4]): 100 µM | GI50 (NCI-H460): 0.372 µM | CC50 (NCI-H460; [4]): 100 µM | GI50 (NCI-H522): 0.234 µM | CC50 (NCI-H522; [4]): 100 µM | GI50 (COLO 205): 0.741 µM | CC50 (COLO 205; [4]): 100 µM | GI50 (HCT-116): 0.38 µM | CC50 (HCT-116; [4]): 50 µM | GI50 (HCT-15): 0.589 µM | CC50 (HCT-15; [4]): 100 µM | GI50 (HT-29 [1]): 0.331 µM | CC50 (HT-29 [1]; [4]): 100 µM | GI50 (KM12): 0.49 µM | CC50 (KM12; [4]): 100 µM | GI50 (SW-620): 0.525 µM | CC50 (SW-620; [4]): 100 µM | GI50 (SF-268): 0.977 µM | CC50 (SF-268; [4]): 100 µM | GI50 (SF-295): 0.447 µM | CC50 (SF-295; [4]): 100 µM | GI50 (SF-539): 0.339 µM | CC50 (SF-539; [4]): 10 µM | CC50 (SNB-75): 90 µM | GI50 (U-251): 0.525 µM | CC50 (U-251; [4]): 40 µM | GI50 (LOX IMVI): 1.23 µM | CC50 (LOX IMVI; [4]): 100 µM | GI50 (Malme-3M): 0.447 µM | CC50 (Malme-3M; [4]): 100 µM | GI50 (SK-MEL-2): 0.363 µM | CC50 (SK-MEL-2; [4]): 100 µM | GI50 (SK-MEL-28): 39.8 µM | CC50 (SK-MEL-28; [4]): 100 µM | GI50 (SK-MEL-5): 0.427 µM | CC50 (SK-MEL-5; [4]): 100 µM | GI50 (UACC-62): 0.49 µM | CC50 (UACC-62; [4]): 100 µM | GI50 (UACC-257): 0.302 µM | CC50 (UACC-257; [4]): 100 µM | GI50 [2]: 0.282 µM | CC50 [2, 4]: 10 µM | GI50 (OVCAR-4): 1.95 µM | CC50 (OVCAR-4; [4]): 100 µM | GI50 (OVCAR-5): 7.59 µM | CC50 (OVCAR-5; [4]): 100 µM | IC50 (L1210): 2.4 µM | IC50 (HT-29 [3]): 0.58 µM | Activity (Homo sapiens): inactive | GI50 (CCRF-CEM): 0.501 µM | CC50 (CCRF-CEM; [4]): 100 µM | GI50 (HL-60): 0.245 µM | CC50 (HL-60; [4]): 100 µM | GI50 (K562): 0.38 µM | CC50 (K562; [4]): 100 µM | GI50 (MOLT-4): 0.447 µM | CC50 (MOLT-4; [4]): 100 µM | GI50 (RPMI-8226): 0.759 µM | CC50 (RPMI-8226; [4]): 100 µM | GI50 (EKVX): 2.95 µM | CC50 (EKVX; [4]): 100 µM | GI50 (NCI-H226): 1.86 µM | CC50 (NCI-H226; [4]): 100 µM | GI50 (NCI-H322M): 0.933 µM | CC50 (NCI-H322M; [4]): 100 µM | GI50 (A498): 0.776 µM | CC50 (A498; [4]): 100 µM | GI50 (OVCAR-8): 3.55 µM | CC50 (OVCAR-8; [4]): 100 µM | GI50 (ACHN): 3.72 µM | CC50 (ACHN; [4]): 100 µM | GI50 (CAKI-1): 26.3 µM | CC50 (CAKI-1; [4]): 100 µM | GI50 (SN12C): 1.26 µM | CC50 (SN12C; [4]): 100 µM | GI50 (UO-31): 2.24 µM | CC50 (UO-31; [4]): 100 µM | GI50 (PC-3): 0.437 µM | CC50 (PC-3; [4]): 100 µM | GI50 (DU-145): 1.82 µM | CC50 (DU-145; [4]): 100 µM | GI50 (MCF7): 1.23 µM | CC50 (MCF7; [4]): 100 µM | GI50 (MDA-MB-231): 2.34 µM | CC50 (MDA-MB-231; [4]): 100 µM | GI50 (MDA-MB-435): 0.158 µM | CC50 (MDA-MB-435; [4]): 40 µM | GI50 (MDA-N): 0.117 µM | CC50 (MDA-N; [4]): 60 µM | GI50 (T47D): 6.46 µM | CC50 (T47D; [4]): 100 µM
